Source: PubChem (several laboratories)
A selection: hits, their analogues and other compounds. The true share with any hit is near 5.7%.
SKKanGAS inh: SKKanGAS growth inhibition | inhibition, % at 7.5 µM | 300,000 tested, 1.3% active | S. pyogenes SKKanGAS, kanamycin growth, BacTiter-Glo, 6 h;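 active means mean replicate score, as percent of positive control median, at least 50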;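 further: strain carries kanamycin resistance gene driven by streptokinase promoter and grows in 40 µg/ml kanamycin; loss of luminescence reflects streptokinase promoter inhibition or plain growth inhibition; 0% = median of DMSO wells and 100% = positive control at its reference dose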
Calb FLC: affects C. albicans growth with fluconazole; AID 1979; growth inhibition, % (no concentration beside the values); 300,000 tested, 0.57% active; C. albicans CaCi-2 (fluconazole-resistant clinical isolate) + fluconazole, Alamar Blue growth, 48 h;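 active means growth inhibition above about 58% in most replicates, limit read from the data, passing the limit was not always enough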;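 further: all wells also contain fluconazole at 8 µg/ml as a sub-toxic cotreatment; 0% = median of DMSO wells and 100% = median of geldanamycin control wells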
T cruzi repl: blocks replication of Trypanosoma cruzi | T. cruzi beta-gal in NIH3T3, luminescence, 90 h | inhibition, % (no concentration beside the values) | 300,000 tested, 1.4% active | AID 1885;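 active means mean inhibition across valid replicates above about 55%, limit read from the data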;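 further: signal also drops with host cell toxicity which is not excluded here; 0% = plate median of DMSO wells and 100% = zero luminescence signal; higher percent means less beta-gal luminescence so fewer parasites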
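assay system = mouse NIH/3T3 fibroblasts infected with β-gal-expressing T. cruzi Tulahuen C4 | input = 5,000 NIH/3T3 host cells per well | buffer or medium = DMEM plus 2% FBS | timing = 3 h host attachment, then at least 90 h co-culture | measured by = GalScreen luminescence, 60 min | evaluation = luminescence reflecting intracellular parasite burden, expressed as percent inhibition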
CSC inhib: blocks cancer stem cells; inhibition, % at 7.5 µM; 300,000 tested, 1.1% active; AID 2717; cancer stem cell-like cells viability, luminescence; in the data active means inhibition above about 75%; tested in HMLE shEcad cells
Mdm2 MdmX PPI: human Mdm2/MdmX binding inhibition; SaOS-2 split-luciferase Mdm2/MdmX complementation, luminescence; 330,000 tested, 3% active; inhibition, % at 8 µM; AID 485346; O15151+Q00987;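 active means inhibition of at least 50% at 8 µM in the primary screen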
Target sequence (O15151 whole entry, looked up): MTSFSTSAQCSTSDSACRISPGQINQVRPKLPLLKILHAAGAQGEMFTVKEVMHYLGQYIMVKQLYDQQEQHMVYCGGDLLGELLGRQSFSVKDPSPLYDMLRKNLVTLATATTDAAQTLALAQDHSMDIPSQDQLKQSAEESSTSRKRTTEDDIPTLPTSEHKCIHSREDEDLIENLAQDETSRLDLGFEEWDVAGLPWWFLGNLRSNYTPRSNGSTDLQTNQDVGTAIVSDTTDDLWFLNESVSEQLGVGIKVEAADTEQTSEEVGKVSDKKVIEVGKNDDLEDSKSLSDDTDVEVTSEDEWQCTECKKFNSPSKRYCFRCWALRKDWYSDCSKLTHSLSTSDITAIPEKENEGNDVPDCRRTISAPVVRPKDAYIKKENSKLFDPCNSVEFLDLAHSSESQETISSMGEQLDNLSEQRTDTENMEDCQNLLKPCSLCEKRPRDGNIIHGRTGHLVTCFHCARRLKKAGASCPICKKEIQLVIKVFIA
Target sequence (Q00987 whole entry, looked up): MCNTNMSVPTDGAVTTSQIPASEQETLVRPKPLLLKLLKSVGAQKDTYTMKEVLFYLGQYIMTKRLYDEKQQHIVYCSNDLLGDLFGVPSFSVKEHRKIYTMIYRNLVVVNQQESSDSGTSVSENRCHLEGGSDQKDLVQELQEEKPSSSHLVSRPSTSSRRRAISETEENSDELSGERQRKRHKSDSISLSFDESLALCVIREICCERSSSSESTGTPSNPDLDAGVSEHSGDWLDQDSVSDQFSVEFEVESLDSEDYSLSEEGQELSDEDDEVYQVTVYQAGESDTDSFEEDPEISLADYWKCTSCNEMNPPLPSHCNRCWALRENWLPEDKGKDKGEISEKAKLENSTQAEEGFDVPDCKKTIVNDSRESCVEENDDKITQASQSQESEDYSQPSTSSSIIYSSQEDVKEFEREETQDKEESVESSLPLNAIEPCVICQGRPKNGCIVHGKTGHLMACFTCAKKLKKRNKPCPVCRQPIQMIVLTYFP
Beta cell apopt: beta cell apoptosis inhibition | 300,000 tested, 0.8% active | protection from apoptosis, % (no concentration beside the values) | INS-1E cytokine-induced death, ATP luminescence, 48 h; percent of positive-control rescue, neutral wells zero | AID 435005;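 active means Every replicate reaches about 75%, or at least half do and their mean reaches it too, limit read from the data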;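 further: 0% = cytokine-treated negative control wells and 100% = positive control rescue; higher means more ATP so stronger rescue from cytokine killing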
* hit, by the source's call; ? = inconclusive; . = no result shown.

SMILES	SKKanGAS inh	Calb FLC	T cruzi repl	CSC inhib	Mdm2 MdmX PPI	Beta cell apopt
CC(NC(=O)c1ccc([N+](=O)[O-])o1)C1CC2CCC1C2 (configuration not stated)	.	.	.	55	1	-26
CC1CCCC(C)N1C(=O)COC(=O)Cc1c[nH]c2ccccc12 (configuration not stated)	-4	-1	-8	1	-12	-2
O=C1C(Cl)=C(Nc2ccc3cn[nH]c3c2)C(=O)c2ccccc21	73*	4	59*	109*	.	110*
O=C(COc1ccccc1[N+](=O)[O-])N1CCCc2ccccc21	17	9	1	0	-12	-3
CCC(O)(CC)C(=O)N/N=C/c1cc(Br)cc(Br)c1O	89*	6	41	?	43	28
COc1ccc(C(=O)N(CN2CCCC2=O)c2ccc(C)cc2)cc1	-3	103*	-2	-15	22	-1
COCc1ccc(-c2c(-c3ccc(OC)cc3)oc(=O)c3cc(OC)c(OC)cc23)cc1	.	.	.	23	-25	16
COC(=O)c1c(NC(=O)c2ccccc2)sc(C(=O)c2ccccc2)c1C	73*	?	17	-11	28	0
CC(=O)c1cnc2nc(SCc3ccc(Cl)cc3)nn2c1C	2	1	11	-12	1	0
COc1ccccc1C(=O)OCC(=O)NC12CC3CC(CC(C3)C1)C2	.	.	.	.	13	.
O=C(CN1CCCC1)Nc1ccc(NC(=O)Nc2ccccc2Cl)cc1	-10	-8	-1	-2	-47	-6
O=C(NC12CC3CC(CC(C3)C1)C2)c1ccc(Br)o1	2	-24	-4	-5	-24	7
CCc1ccc(N=c2c([N+](=O)[O-])nn(-c3ccccc3)n2O)cc1	9	-8	56*	4	-66	-5
COc1cccc(CNC(=O)[C@H](C)NC(=O)C2CCN(S(=O)(=O)c3ccccc3)CC2)c1	0	10	3	-11	21	1
O=C1CCCC2=C1C(c1cccc(O)c1)c1c(ccc3ncccc13)N2 (configuration not stated)	4	3	8	-23	22	-5
Cc1c(C(=O)OCC(C)C)[nH]c2c1C(=O)CC(c1cccs1)C2 (configuration not stated)	5	11	55*	54	47	17
COc1ccc(S(=O)(=O)N2CCN(C(=O)c3ccc(NC(C)=O)cc3)CC2)cc1	.	.	.	.	19	-5
O=C(/C=C/c1ccc(O)c([N+](=O)[O-])c1)c1ccc2ccccc2c1	9	8	5	-6	14	-10
O=C(Nc1nnc(-c2ccccn2)o1)c1cccc(Br)c1	67*	1	-20	24	16	5
O=C(O)COc1ccc(/C=C/c2nc3ccc([N+](=O)[O-])cc3s2)cc1	20	0	56*	-13	-22	-4
COc1ccccc1N1CCN(C(=O)Cn2ncc3c([nH]c4ccccc43)c2=O)CC1	5	18	0	-5	30	.
COc1cc(S(=O)(=O)Nc2ccc3nc(C)sc3c2)ccc1NC(C)=O	.	.	.	8	25	0
CC(C)c1nnc(NC(=O)CS(=O)(=O)c2ccccc2)s1	0	0	-8	2	-16	-4
COc1ccccc1/C=C/c1ccc2cccc(O)c2n1	97*	-8	56*	29	-53	18
COc1ccc(CNC(=O)c2coc(=O)c3ccccc23)c(OC)c1	0	-19	-20	-1	2	-3
SMILES	SKKanGAS inh	Calb FLC	T cruzi repl	CSC inhib	Mdm2 MdmX PPI	Beta cell apopt
Cc1nn2c([nH]c(=O)c3ccccc32)c1C=O	2	83*	-14	-6	4	-2
O=C(OCc1ccccc1)c1ccccc1	6	6	0	-3	-8	-1
COc1ccc(CCC(C)NC2CCCCCCC2)cc1 (configuration not stated)	1	-4	22	19	-47	7
COc1ccc(O)c(/C=N/NC(=S)Nc2cccc(S(=O)(=O)N(C)C)c2)c1	-2	-4	9	97*	.	65
CCc1ccc(OCC(=O)Nc2ccc3[nH]ncc3c2)cc1	-1	-2	6	0	23	-1
COc1ccc(Nc2cc(C)c3c(O)cccc3n2)cc1	7	1	60*	33	19	2
O=C(N/N=C/c1ccc(-c2cccc([N+](=O)[O-])c2)o1)c1cccs1	-6	-1	80*	-3	6	6
C=CCN1C(=O)C(C)(C)N(C(=O)c2cccc([N+](=O)[O-])c2)c2ccccc21	11	11	22	1	-4	0
O=C(O)CCn1cc(/C=C2/NC(=S)N(c3ccccc3)C2=O)c(-c2ccccc2)n1	3	7	-19	-9	0	-9
Cc1ccc(-c2nn(-c3ccccc3)cc2C(=O)Nc2ccc(C)c(S(=O)(=O)N3CCOCC3)c2)cc1	-7	34	73*	8	-3	7
O=C(CP(=O)(c1ccccc1)c1ccccc1)N/N=C/c1cc(Br)cc(Br)c1O	102*	1	18	.	49	.
Cc1ccc(OCCN2CCN(c3ncnc4sc(C)c(C)c34)CC2)cc1	5	-21	-27	41	8	114*
Cc1nc(NCCc2cnc[nH]2)c2oc3ccccc3c2n1	0	2	71*	.	3	.
O=S(=O)(NCC1CCCO1)c1ccc(S(=O)(=O)N(Cc2ccc(F)cc2)Cc2ccccn2)cc1 (configuration not stated)	8	1	-12	4	-14	-3
COc1ccc(-c2nn(-c3ccccc3)cc2/C=C2/SC(=S)N(CCC(=O)O)C2=O)c(C)c1	48	51	13	85*	13	5
O=C(OCc1ccccc1)/C(=C/c1cccc([N+](=O)[O-])c1)NC(=O)c1ccco1	0	.	-3	5	11	-5
O=S(=O)(NCC(c1ccco1)N1CCN(c2ccc(F)cc2)CC1)c1ccc2c(c1)OCCO2 (configuration not stated)	6	114*	-1	.	22	1
COc1ccc2oc(=O)c(/C(C)=N/Nc3nc(-c4cc(C)ccc4C)cs3)cc2c1	20	9	-4	0	5	.
O=S(=O)(Nc1ccncc1)c1cc(Cl)ccc1Cl	1	8	-3	-8	-22	-1
CCN(CC)CCN(C(=O)c1ccc2ccccc2c1)c1nc2ccc(OC)cc2s1	4	99*	33	12	26	-2
Cc1ccc(S(=O)(=O)/N=C2\C=C(Nc3cccc(C(=O)O)c3)C(=O)c3ccccc32)c(C)c1	69*	0	-10	65	37	95*
CC(C)c1ccc(-n2cnn(-c3ncccc3[N+](=O)[O-])c2=O)cc1	0	6	6	1	-159	-5
Cc1ccc(-c2nc(NC(=O)c3ccc(S(=O)(=O)N(CCC#N)CCC#N)cc3)sc2-c2ccccc2)cc1	2	1	56*	9	-26	1
